Series [1] relates to PC-3. The series can be described thus: Antitumor activity against human PC-3 cells xenografted in mouse assessed as reduction in tumour weight at 0.5 mg/kg, ip administered upto 23 days relative to control. Also on record: scale not given: the % may be the effect or the level left. Format: functional. The note with it: time <= 23 day. (In general: A xenograft is tissue or cells of one species grown in another, often human tumour cells in immunodeficient mice.)

The nature of series [2]: Cytotoxicity against human PC-3 cells assessed as inhibition of cell growth incubated for 72 hrs and followed by treated with compound continued incubation for further 72 hrs (double treatment) after retreatment of compound by CellTiter 96 aqueous assay. In kind it is toxicity, cell-based. In a few lines:
(§1)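 PC-3 or MDA-MB-231 cells were treated the day after seeding with serial dilutions, from 2000 nM for conjugates and 100 nM for MMAE, for 72 h. Then the assay was stopped, or run 72 h more after a medium change (single) or re-treatment (double). Controls got 0.05 % DMSO. Read-out was MTS absorbance at 490 nm after 90 min. IC50 by non-linear regression; ≥2 experiments, triplicates.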

Series [3] has as its system PC-3. The series can be described thus: Antitumor activity against human PC-3 cells xenografted in mouse assessed as reduction in tumour volume relative to control. Also on record: scale not given: the % may be the effect or the level left. Format: functional. In a few lines: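 Acute study in mice bearing subcutaneous PC-3 tumours. Single i.p. dose (0.1 mL) 9 days after inoculation, at a mean tumour volume of 62 mm³. Eight per group, randomized. Conjugates at 2 mg/kg MMAE-content, free MMAE at 1 mg/kg, in 5 % DMSO in water; solvent controls. Calliper volume V = ab²×π/6. Sacrifice at 20 % weight loss or 2000 mm³.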

Series [4] in a line: Cytotoxicity against human PC-3 cells assessed as inhibition of cell growth incubated for 72 hrs by CellTiter 96 aqueous assay. Format: toxicity, cell-based. In a few lines:
as §1

Series [5] in a line: Cytotoxicity against human MDA-MB-231 cells assessed as inhibition of cell growth incubated for 72 hrs and followed by treated with compound continued incubation for further 72 hrs (double treatment) after retreatment of compound by CellTiter 96 aqueous assay. Format: toxicity, cell-based. The method, boiled down: as §1
Series [6] has as its target T1, Gastrin-releasing peptide receptor (Homo sapiens, UniProt P30550). The series can be described thus: Displacement of 125 I- [Tyr4] from bombesin receptor 2 in human PC-3 cells assessed as inhibition by radioligand displacement assay. Format: cell-based. The method, boiled down:
(§2)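 Competition binding on membrane preparations from PC-3 or MDA-MB-231 cells against ¹²⁵I-[Tyr⁴]-bombesin, with conjugates at 10 μM–10 pM. IC50 was taken as the concentration giving 50 % inhibition of tracer binding.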
On the technique in general: In a radioligand displacement assay an active substance lowers the binding of a labelled ligand.

Series [7] can be described thus: Toxicity in mouse xenografted with human PC-3 cells assessed as body weight loss at 1 mg/kg, ip administered relative to control. In kind it is organism-based. Particulars: in vivo, 2 mg/kg, in the assay text read “2 mg/kg” for “1 mg/kg”. In a few lines: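 Toxicity in mice bearing subcutaneous PC-3 tumours after a single i.p. dose 9 days post-inoculation. Free drug at 1 mg/kg, conjugates at 2 mg/kg MMAE-content, in 5 % DMSO in water; solvent controls; eight per group. Body weight followed periodically. Endpoint at 20 % weight loss; behaviour (activity, coat, stool, paleness) also scored.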

The nature of series [8]: Cytotoxicity against human PC-3 cells assessed as inhibition of cell growth incubated with compound for 72 hrs followed by further incubated for 72 hrs (single treatment) by CellTiter 96 aqueous assay. In kind it is toxicity, cell-based. In a few lines:
as §1

Series [9] is described as follows: Toxicity in mouse xenografted with human PC-3 cells assessed as effect on liver 0.5 mg/kg, ip administered upto 23 days. The note with it: in vivo, 552 h.
Series [10] relates to PC-3. As to the kind of experiment: Antitumor activity against human PC-3 cells xenografted with mouse assessed as median survival days at 2 mg/kg, ip (reference value: 33 days).
Series [11] is described as follows: Biodistribution in mouse xenografted with human PC-3 cells assessed as tumour environment incubated for 24 hrs by LC-HRMS. In kind it is ADME, organism-based, Neoplasm. Particulars: in vivo. The method, boiled down:
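Mice bearing PC-3 xenografts received a single 2 mg/kg i.p. dose. Blood, tumour, liver, kidneys, heart, lungs and pancreas were collected at 1, 6 and 24 h and pooled per group. Tissues were homogenised in water (1:2 w/v) and centrifuged. Released MMAE was measured by LC-HRMS and expressed as %ID/g (n = 3).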

Series [12] concerns PC-3. The series can be described thus: Antitumor activity against human PC-3 cells xenografted in mouse assessed as inhibition in tumour growth at 0.5 mg/kg, ip administered upto 23 days. Format: functional, organism-based. The note with it: time <= 23.0 day. In a few lines:
(§3)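 Chronic study in mice bearing subcutaneous PC-3 tumours. Dosing began 8 days after cell inoculation, at a mean tumour volume of 93 mm³. Seven per group, randomized. Four i.p. doses (0.1 mL) on days 8, 11, 16 and 23 of 0.5 mg/kg MMAE-content, in 5 % DMSO in water for injection; controls got solvent. Tumour volume by calliper, V = ab²×π/6.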

The nature of series [13]: Cytotoxicity against human cells MDA-MB-231 assessed as inhibition of cell growth incubated for 72 hrs by CellTiter 96 aqueous assay. Format: toxicity, cell-based. Particulars: MDA-MB-231 cells. In a few lines: as §1
Series [14] has as its target T1, Gastrin-releasing peptide receptor. As to the kind of experiment: Displacement of 125 I- [Tyr4] from bombesin receptor 2 in human MDA-MB-231 cells assessed as inhibition by radioligand displacement assay. Format: cell-based. The method, boiled down: as §2
In series [15] the test system is PC-3. As to the kind of experiment: Antitumor activity against human PC-3 cells xenografted in mouse assessed as reduction in tumour size at 0.5 mg/kg, ip administered upto 23 days relative to control. In kind it is functional. Set-up: scale not given: the % may be the effect or the level left. The note with it: time <= 23 day. The method, boiled down:
as §3

Series [16] in a line: Toxicity in mouse xenografted with human PC-3 cells assessed as change in body weight at 0.2 mg/kg, ip administered upto 23 days. Format: organism-based. Particulars: in vivo, 0.5 mg/kg, 552 h, in the assay text read “0.5 mg/kg” for “0.2 mg/kg”. The method, boiled down: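 Chronic dosing in mice bearing PC-3 xenografts. Free MMAE at 0.2 mg/kg (conjugates at 0.5 mg/kg MMAE-content), i.p. in 5 % DMSO in water on days 8, 11, 16 and 23 after inoculation. Seven per group; solvent controls. Body weight measured at the start and at periodic intervals.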

The nature of series [17]: Cytotoxicity against human MDA-MB-231 cells assessed as inhibition of cell growth incubated with compound for 72 hrs followed by further incubated for 72 hrs (single treatment) by CellTiter 96 aqueous assay. In kind it is toxicity, cell-based. In a few lines:
as §1

For series [18], the system named is PC-3. As to the kind of experiment: Antitumor activity against human PC-3 cells xenografted in mouse assessed as median survival day at 1 mg/kg, ip administration for 33 days. Format: functional. Particulars: time 33 day.
The nature of series [19]: Biodistribution in kidney mouse xenografted with human PC-3 cells incubated for 24 hrs by LC-HRMS. In kind it is ADME, organism-based. The note with it: in vivo. In a few lines:
(§4)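 Mice bearing s.c. PC-3 tumours given a single i.p. dose of 2 mg/kg; 3 mice per time point, sampled at 1, 6 and 24 h. Blood, tumour, liver, kidneys, heart, lungs and pancreas pooled per group and homogenised in water (1:2 w/v); supernatants analysed for MMAE by LC-HRMS; expressed as %ID/g.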

A short description of series [20]: Biodistribution in mouse pancreas xenografted with human PC-3 cells by LC-HRMS relative to control. Format: ADME, organism-based. Particulars: in vivo.
For series [21], the system named is PC-3. The series can be described thus: Antitumor activity against human PC-3 cells xenografted with mouse assessed as median survival days at 1 mg/kg, ip (reference value: 33 days).
The nature of series [22]: Biodistribution in mouse pancreas xenografted with human PC-3 cells assessed as parent compound by LC-HRMS. In kind it is ADME, organism-based. The note with it: in vivo. The method, boiled down: as §4
A short description of series [23]: Biodistribution in liver of mouse xenografted with human PC-3 cells incubated for 24 hrs by LC-HRMS. The note with it: in vivo. In kind it is ADME, organism-based. The method, boiled down:
as §4

Activity calls are given as the source filed them. No cut-off for these calls is given here. Square brackets hold non-standard residues; d marks the D form. Peptide text beside a SMILES is read from it. * marks the point of attachment. Dolaproine = CO[C@@H]([C@@H]1CCCN1)[C@@H](C)C(=O)O; Dil = CC[C@H](C)[C@H](NC)[C@@H](CC(=O)O)OC; X3 = C[C@@H](N*)[C@@H](O)c1ccccc1; NMeV = CN[C@H](C(=O)O)C(C)C Where only a bound is given, the exact number is not on record here.

T1 sequence (P30550 whole entry): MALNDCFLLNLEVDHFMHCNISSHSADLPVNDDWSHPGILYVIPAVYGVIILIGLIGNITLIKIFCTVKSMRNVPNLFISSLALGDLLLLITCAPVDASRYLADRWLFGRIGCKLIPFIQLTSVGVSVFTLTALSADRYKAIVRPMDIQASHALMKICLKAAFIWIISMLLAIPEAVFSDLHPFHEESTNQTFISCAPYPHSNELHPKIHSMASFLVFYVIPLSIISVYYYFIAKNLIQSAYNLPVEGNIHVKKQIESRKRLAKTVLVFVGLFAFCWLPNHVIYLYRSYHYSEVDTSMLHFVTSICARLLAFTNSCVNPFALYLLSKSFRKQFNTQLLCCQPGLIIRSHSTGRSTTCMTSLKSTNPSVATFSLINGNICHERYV

Turning to `CC[C@H](C)[C@@H]([C@@H](CC(=O)N1CCC[C@H]1[C@H](OC)[C@@H](C)C(=O)N[C@H](C)[C@@H](O)c1ccccc1)OC)N(C)C(=O)[C@@H](NC(=O)[C@H](C(C)C)N(C)C(=O)OCc1ccc(NC(=O)[C@H](CCCNC(N)=O)NC(=O)[C@@H](NC(=O)[C@H](CCC(=O)O)NC(=O)CCCCCN2C(=O)CC(SC[C@H](NC(C)=O)C(=O)NCCOCCOCCOCCOCCC(=O)N[C@H](Cc3ccccc3)C(=O)N[C@@H](CCC(N)=O)C(=O)N[C@@H](CC3=CSC4C=CC=CC34)C(=O)N[C@@H](C)C(=O)N[C@H](C(=O)NCC(=O)N[C@@H](Cc3c[nH]cn3)C(=O)N[C@@H](CC(C)C)[C@@H](O)CC(=O)N[C@@H](CC(C)C)C(N)=O)C(C)C)C2=O)C(C)C)cc1)C(C)C` (stereo partly specified), the Activity in the series with PC-3 [1] is 26%; in the series with PC-3 [3], 34.2%; in [7] it was < 20%; in [9] it was “Non-Toxic”; in the series with PC-3 [15], 48%; in series [16], “Toxic”. Besides, the IC50 at 144 h came to 4 nM in series [2], 39.9 nM in [5], 6 nM in [8] and 41 nM in series [17]. For the same compound, the IC50 at 72 h in [4] is 29.3 nM; in [13], 299 nM. Besides, the results for the IC50 in series [6] and in [14] were 58.2 nM and 70.4 nM, respectively. Also, the Survival in the series with PC-3 [10] was determined as 42 days. Besides, the Drug uptake entry in series [11] is “Active”. Also, the outcome in the series with PC-3 [12] was Active.
Consider `CC[C@H](C)[C@@H]([C@@H](CC(=O)N1CCC[C@H]1[C@H](OC)[C@@H](C)C(=O)N[C@H](C)[C@@H](O)c1ccccc1)OC)N(C)C(=O)[C@@H](NC(=O)[C@@H](NC)C(C)C)C(C)C` (H-[NMeV]V[Dil][Dolaproine]-X3), for which the IC50 at 144 h in series [2] was determined as 0.3 nM; in series [5], 0.2 nM; in series [8] it was 0.4 nM; in series [17], 0.2 nM. In addition, the Survival in the series with PC-3 [18] and in the series on PC-3 [21] was 24.5 days throughout. For the same compound, the Activity in the series on PC-3 [3] is recorded as 15.9%. Moreover, the IC50 at 72 h was found to be 3.4 nM in series [4] and 10.1 nM in [13]. Also, the Drug uptake entry in series [19] is “Active”; in series [11], “Active”; in series [20], 3.55%; in [22], 10.1%; in series [23], “Active”.

A word on the IC50: it is the point on the concentration scale where inhibition reaches its midpoint.

The record behind these values is ChEMBL document CHEMBL6071141, “In vitro and in vivo evaluation of Bombesin-MMAE conjugates for targeted tumour therapy” (Eur J Med Chem, 2024).
